# Results published in ChEMBL document CHEMBL4007408, “Identification of Novel Triazole-Based Nicotinamide Phosphoribosyltransferase (NAMPT) Inhibitors Endowed with Antiproliferative and Antiinflammatory Activity” (J Med Chem, 2017).
# The source made the active and inactive calls. The calls are words filed in the database; no cut-off is given here.
# Experiments:
# [1] = biological target: Nicotinamide phosphoribosyltransferase (Mus musculus, UniProt Q99KQ4); test: Inhibition of recombinant mouse NAMPT expressed in bacterial expression system using nicotinamide as substrate after 1 hr by fluorescence based NMNAT-3 enzyme coupled assay; conditions: read-out: IC50
# SH-SY5Y = test: Cytotoxicity against human SH-SY5Y cells assessed as reduction in cell viability after 56 hrs by MTT assay; assay type: functional, cell-based; conditions: Homo sapiens, SH-SY5Y, 56 h; read-out: EC50
# Liver [2] = test: Stability in human liver microsomes after 60 mins by LC-ESI-MS analysis; assay type: ADME, microsome; conditions: 1 h
# Liver [3] = test: Stability in Wistar Han rat liver microsomes after 60 mins by LC-ESI-MS analysis; assay type: ADME, microsome; conditions: 1 h
# [4] = Drug metabolism in Wistar Han rat liver microsomes assessed as mixed function oxidase mediated compound cleavage by measuring compound remaining after 60 mins in presence of NADPH-regenerating system by LC-UV analysis; assay type: ADME; conditions: read-out: Stability
# Method in brief: (§1)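 Substrate at 50 μM final, with rat or human liver microsomes at 1.0 mg/ml protein, in 50 mM Tris-HCl pH 7.4. Mix held 3.3 mM MgCl2, 1% acetonitrile and an NADPH-regenerating system (1.3 mM β-NADP, 3.3 mM glucose 6-phosphate, 0.4 U/ml G6PDH). Shaken 60 min at 37 °C, stopped with ice-cold acetonitrile. LC-UV gave % residual substrate versus a no-microsome control, mean of two replicates.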
# [5] = Drug metabolism in human liver microsomes assessed as mixed function oxidase mediated compound cleavage by measuring compound remaining after 60 mins in presence of NADPH-regenerating system by LC-UV analysis; assay type: ADME; conditions: read-out: Stability; method in brief: as §1
# [6] = Stability in Wistar Han rat liver microsomes assessed as mixed function oxidase mediated compound cleavage after 60 mins in presence of NADPH-regenerating system by LC-UV analysis; assay type: ADME; conditions: 1 h; method in brief: as §1
# Liver [7] = test: Stability in human liver microsomes assessed as mixed function oxidase mediated compound cleavage after 60 mins in presence of NADPH-regenerating system by LC-UV analysis; assay type: ADME, microsome; conditions: 1 h; method in brief: as §1
# Liver [8] = test: Drug metabolism in Wistar Han rat liver microsomes assessed as pyridine N-oxidation after 60 mins in presence of NADPH-regenerating system by LC-UV analysis; assay type: ADME, microsome; conditions: 1 h
# Method in brief: (§2)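 Metabolites were characterized by LC-ESI-MSn on supernatants of 60 min, 37 °C incubations. Each used 50 μM substrate with rat or human liver microsomes (1.0 mg/ml protein) in 50 mM Tris-HCl pH 7.4 with 3.3 mM MgCl2, 1% acetonitrile and an NADPH-regenerating system. Reactions were quenched with cold acetonitrile and centrifuged.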
# Liver [9] = test: Drug metabolism in human liver microsomes assessed as pyridine N-oxidation after 60 mins in presence of NADPH-regenerating system by LC-UV analysis; assay type: ADME, microsome; conditions: 1 h; method in brief: as §2
# [10] = Half life in athymic Nu/Nu Harlan mouse at 10 mg/kg, iv administered as single dose up to 24 hrs by LC-ESI-MS analysis; assay type: ADME, organism-based; conditions: in vivo
# [11] = AUC in athymic Nu/Nu Harlan mouse at 10 mg/kg, iv administered as single dose up to 24 hrs by LC-ESI-MS analysis; assay type: ADME, organism-based; design: time < 24 hr, dose 10 mg/kg, route intravenous; conditions: in vivo
# [12] = Clearance in athymic Nu/Nu Harlan mouse at 10 mg/kg, iv administered as single dose up to 24 hrs by LC-ESI-MS analysis; assay type: ADME, organism-based; conditions: in vivo
# [13] = Volume of distribution in athymic Nu/Nu Harlan mouse at 10 mg/kg, iv administered as single dose up to 24 hrs by LC-ESI-MS analysis; assay type: ADME, organism-based; conditions: in vivo
# Mus musculus [14] = test: Drug metabolism in athymic Nu/Nu Harlan mouse blood assessed as N-oxide metabolite formation at 10 mg/kg, iv administered as single dose up to 24 hrs by LC-ESI-MS analysis; assay type: ADME, organism-based; conditions: in vivo
# [15] = Apparent aqueous solubility of the compound; assay type: physicochemical; conditions: buffer
# Method in brief: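 Kinetic solubility was measured by filtration. Compound from a 10 mM DMSO stock was diluted in PBS pH 7.4 to nominal 500 and 200 μM, shaken 90 min at room temperature and filtered. Filtrate was diluted 4:1 with acetonitrile and absorbance read at 260/280 nm. Concentration came from a calibration curve (3.13–500 μM in 80:20 PBS/acetonitrile, 5% DMSO; r2 >0.85) × 1.25. Run in duplicate.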
# A2780 [16] = test: Cytotoxicity against human A2780 cells assessed as reduction in cell viability; assay type: functional, cell-based
# A2780 [17] = test: Antitumor activity against human A2780 cells xenografted in athymic nu/nu Harlan mouse assessed as reduction in tumor growth at 10 mg/kg, ip bid administered for 8 consecutive days; assay type: functional, organism-based
# Mus musculus [18] = test: Toxicity in athymic nu/nu Harlan mouse xenografted with human A2780 cells assessed as body weight loss at 10 mg/kg, ip bid administered for 8 consecutive days measured through out study; assay type: organism-based; conditions: in vivo
# Fibrosarcoma cell = test: Antitumor activity against mouse fibrosarcoma cells allografted in athymic nu/nu Harlan mouse
# Mammary cancer cell = test: Antitumor activity against mouse mammary cancer cells allografted in athymic nu/nu Harlan mouse
# Mus musculus [19] = test: In vivo inhibition of NAMPT in DNBS-induced BALB/c mouse colitis model assessed as reduction in loss of body weight at 20 mg/kg, ip bid administered for 3 days post DNBS challenge; assay type: functional, organism-based
# Mus musculus [20] = test: In vivo inhibition of NAMPT in DNBS-induced BALB/c mouse colitis model assessed as reduction in mucosal congestion at 20 mg/kg, ip bid administered for 3 days post DNBS challenge; assay type: functional, organism-based
# Mus musculus [21] = test: In vivo inhibition of NAMPT in DNBS-induced BALB/c mouse colitis model assessed as reduction in erosion at 20 mg/kg, ip bid administered for 3 days post DNBS challenge; assay type: functional, organism-based
# Mus musculus [22] = test: In vivo inhibition of NAMPT in DNBS-induced BALB/c mouse colitis model assessed as reduction in hemorrhagic ulcerations at 20 mg/kg, ip bid administered for 3 days post DNBS challenge; assay type: functional, organism-based
# Mus musculus [23] = test: Downregulation of NAMPT expression in DNBS-induced BALB/c mouse colitis model at 20 mg/kg, ip bid administered for 3 days post DNBS challenge by Western blot analysis; assay type: functional, organism-based
# Mus musculus [24] = test: In vivo inhibition of NAMPT in DNBS-induced BALB/c mouse colitis model assessed as reduction in neutrophil infiltration by measuring myeloperoxidase levels at 20 mg/kg, ip bid administered for 3 days post DNBS challenge by ELISA; assay type: functional, organism-based
# [25] = biological target: Nicotinamide phosphoribosyltransferase (Homo sapiens, UniProt P43490); test: Inhibition of NAMPT in human Jurkat T cells assessed as reduction in NAD levels; assay type: cell-based
# Liver [26] = test: Drug metabolism in human liver microsomes assessed as aliphatic hydroxylation of paraffin linkers by LC-ESI-MS or LC-UV analysis; assay type: ADME, microsome; method in brief: as §2
# Liver [27] = test: Drug metabolism in human liver microsomes assessed as aromatic hydroxylation of biphenyl moiety by LC-ESI-MS or LC-UV analysis; assay type: ADME, microsome; method in brief: as §2
# Liver [28] = test: Drug metabolism in human liver microsomes assessed as oxidative N-dealkylation by LC-ESI-MS or LC-UV analysis; assay type: ADME, microsome; method in brief: as §2
# Liver [29] = test: Drug metabolism in Wistar Han rat liver microsomes assessed as aliphatic hydroxylation of paraffin linkers by LC-ESI-MS or LC-UV analysis; assay type: ADME, microsome; method in brief: as §2
# Liver [30] = test: Drug metabolism in Wistar Han rat liver microsomes assessed as aromatic hydroxylation of biphenyl moiety by LC-ESI-MS or LC-UV analysis; assay type: ADME, microsome; method in brief: as §2
# Liver [31] = test: Drug metabolism in Wistar Han rat liver microsomes assessed as oxidative N-dealkylation by LC-ESI-MS or LC-UV analysis; assay type: ADME, microsome; method in brief: as §2
# Liver [32] = test: Drug metabolism in human liver microsomes assessed as compound hydrolysis by measuring 2-aminobiphenyl formation after 60 mins by LC-ESI-MS analysis; assay type: ADME, microsome; conditions: 1 h
# Method in brief: (§3)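 Hydrolytic metabolites were identified by LC-ESI-MSn after 60 min at 37 °C. Incubations used 50 μM substrate with rat or human liver microsomes (1.0 mg/ml) in 50 mM Tris-HCl pH 7.4, 3.3 mM MgCl2 and 1% acetonitrile. Samples without the NADPH-regenerating system were also run, and residual substrate in them was measured.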
# Liver [33] = test: Drug metabolism in human liver microsomes assessed as compound hydrolysis by measuring 8-(4-(pyridin-3-yl)-1H-1,2,3-triazol-1-yl)octanoic acid formation after 60 mins by LC-ESI-MS analysis; assay type: ADME, microsome; method in brief: as §3
# Liver [34] = test: Drug metabolism in Wistar Han rat liver microsomes assessed as compound hydrolysis by measuring 2-aminobiphenyl formation after 60 mins by LC-ESI-MS analysis; assay type: ADME, microsome; conditions: 1 h; method in brief: as §3
# Liver [35] = test: Drug metabolism in Wistar Han rat liver microsomes assessed as compound hydrolysis by measuring 8-(4-(pyridin-3-yl)-1H-1,2,3-triazol-1-yl)octanoic acid formation after 60 mins by LC-ESI-MS analysis; assay type: ADME, microsome; method in brief: as §3
# [36] = Drug metabolism in Wistar Han rat liver microsomes assessed as mixed function oxidase mediated compound degradation after 60 mins in presence of NADPH-regenerating system by LC-UV analysis; assay type: ADME; conditions: 1 h; method in brief: as §1
# [37] = Drug metabolism in human liver microsomes assessed as mixed function oxidase mediated compound degradation after 60 mins in presence of NADPH-regenerating system by LC-UV analysis; assay type: ADME; conditions: 1 h; method in brief: as §1
# Mus musculus [38] = test: Antiinflammatory activity of DSS-induced […] mouse colitis model assessed as reduction in loss of body weight at 20 mg/kg administered daily for 7 days post DSS challenge; assay type: functional, organism-based
# Mus musculus [39] = test: Antiinflammatory activity of DSS-induced […] mouse colitis model assessed as disease activity index at 20 mg/kg administered daily for 7 days post DSS challenge (reference value: 6); assay type: functional
# Mus musculus [40] = test: Antiinflammatory activity of DSS-induced […] mouse colitis model assessed as improved general condition at 20 mg/kg administered daily for 7 days post DSS challenge; assay type: functional, organism-based
# Mus musculus [41] = test: Antiinflammatory activity of DSS-induced […] mouse colitis model assessed as reversion of changes in colon length at 20 mg/kg administered daily for 7 days post DSS challenge; assay type: functional, organism-based
# Mus musculus [42] = test: Antiinflammatory activity of DSS-induced […] mouse colitis model assessed as reduction in neutrophil infiltration by measuring myeloperoxidase levels at 20 mg/kg administered daily for 7 days post DSS challenge by ELISA; assay type: functional, organism-based
# Nicotinamide phosphoribosyltransferase (Mus musculus, UniProt Q99KQ4), sequence (Q99KQ4 whole entry): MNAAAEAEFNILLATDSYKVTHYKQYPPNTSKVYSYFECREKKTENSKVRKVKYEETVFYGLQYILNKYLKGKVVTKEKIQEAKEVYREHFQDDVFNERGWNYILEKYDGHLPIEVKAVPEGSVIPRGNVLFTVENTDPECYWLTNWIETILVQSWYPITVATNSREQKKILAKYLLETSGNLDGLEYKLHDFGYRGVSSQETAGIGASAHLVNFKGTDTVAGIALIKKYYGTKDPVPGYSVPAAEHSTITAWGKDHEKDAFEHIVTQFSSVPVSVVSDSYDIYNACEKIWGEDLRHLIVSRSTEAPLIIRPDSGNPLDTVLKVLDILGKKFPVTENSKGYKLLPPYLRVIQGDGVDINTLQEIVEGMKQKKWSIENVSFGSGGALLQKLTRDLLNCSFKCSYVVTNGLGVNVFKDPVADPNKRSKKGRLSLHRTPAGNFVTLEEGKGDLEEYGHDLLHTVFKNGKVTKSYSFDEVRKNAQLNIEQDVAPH
# Nicotinamide phosphoribosyltransferase (Homo sapiens, UniProt P43490), sequence (P43490 whole entry): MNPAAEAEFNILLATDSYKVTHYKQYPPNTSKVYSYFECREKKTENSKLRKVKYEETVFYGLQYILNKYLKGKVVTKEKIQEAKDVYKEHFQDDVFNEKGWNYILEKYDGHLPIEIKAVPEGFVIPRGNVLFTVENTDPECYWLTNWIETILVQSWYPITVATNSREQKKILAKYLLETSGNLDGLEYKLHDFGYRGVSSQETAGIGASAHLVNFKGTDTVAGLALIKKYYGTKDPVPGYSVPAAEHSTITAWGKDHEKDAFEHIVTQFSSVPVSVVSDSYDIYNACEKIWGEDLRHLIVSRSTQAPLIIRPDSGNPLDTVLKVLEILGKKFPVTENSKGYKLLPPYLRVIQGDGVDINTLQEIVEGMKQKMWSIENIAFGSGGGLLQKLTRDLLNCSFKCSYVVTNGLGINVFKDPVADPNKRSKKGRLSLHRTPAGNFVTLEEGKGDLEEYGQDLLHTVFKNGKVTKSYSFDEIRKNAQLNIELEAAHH
IC50 [1],Stability (Liver [2]),Stability (Liver [3]),remaining at 1 h [4],remaining at 1 h [5],Stability [6],Stability (Liver [7]),Drug metabolism (Liver [8]),Drug metabolism (Liver [9]),half-life [10],AUC at 24 h [11],clearance [12],Vd [13],Drug metabolism (Mus musculus [14]),solubility [15],SMILES,EC50 (SH-SY5Y),IC50 (A2780 [16]),inhibition (A2780 [17]),Activity (Mus musculus [18]),Activity (Fibrosarcoma cell),other results
4.9 nM,Stable,Stable,62%,92%,Stable,Stable,Metabolite_Detected,Metabolite_Detected,0.37 h,6.47 µg·h/mL,1.37 L/h/kg,0.8 L/kg,Metabolite_Detected,Soluble,O=C(/C=C/c1cccnc1)NCCCCC1CCN(C(=O)c2ccccc2)CC1 [DAPORINAD],3.4 nM,4.2 nM,Active,Non-Toxic,Active,Activity (Mammary cancer cell): Active; inhibition (Mus musculus [19]): Active; inhibition (Mus musculus [20]): Active; inhibition (Mus musculus [21]): Active; inhibition (Mus musculus [22]): Active; inhibition (Mus musculus [23]): Active; inhibition (Mus musculus [24]): Active
3.1 nM,Stable,Stable,45%,88%,Stable,Stable,–,–,–,–,–,–,–,–,O=C(NCCCCCCCn1cc(-c2cccnc2)nn1)c1ccccc1-c1ccccc1,5.8 nM,–,–,–,–,IC50 [25]: 4.9 nM; Drug metabolism (Liver [26]): Metabolite_Detected; Drug metabolism (Liver [27]): Metabolite_Detected; Drug metabolism (Liver [28]): Metabolite_Detected; Drug metabolism (Liver [29]): Metabolite_Detected; Drug metabolism (Liver [30]): Metabolite_Detected; Drug metabolism (Liver [31]): Metabolite_Detected
–,–,–,26%,45%,–,–,–,–,–,–,–,–,–,–,O=C(CCCCCCCn1cc(-c2cccnc2)nn1)Nc1ccccc1-c1ccccc1,–,–,–,–,–,Drug metabolism (Liver [32]): Metabolite_Detected; Drug metabolism (Liver [33]): Metabolite_Detected; Drug metabolism (Liver [34]): Metabolite_Detected; Drug metabolism (Liver [35]): Metabolite_Detected
3.8 nM,Stable,Stable,31%,49%,–,–,Metabolite_Detected,Metabolite_Detected,1.89 h,0.859 µg·h/mL,11.6 L/h/kg,31.8 L/kg,Metabolite_Notdetected,Insoluble,c1ccc(-c2ccccc2OCCCCCCn2cc(-c3cccnc3)nn2)cc1,5.2 nM,3 nM,Active,Non-Toxic,Active,IC50 [25]: 6.7 nM; Drug metabolism [36]: Metabolite_Detected; Drug metabolism [37]: Metabolite_Detected; Activity (Mammary cancer cell): Active; inhibition (Mus musculus [19]): Active; inhibition (Mus musculus [20]): Active; inhibition (Mus musculus [21]): Active; inhibition (Mus musculus [22]): Active; inhibition (Mus musculus [23]): Active; inhibition (Mus musculus [24]): Active; Activity (Mus musculus [38]): Active; Activity_index (Mus musculus [39]): 2.5; Activity (Mus musculus [40]): Active; Activity (Mus musculus [41]): Active; Activity (Mus musculus [42]): Active
